Source: PubChem (several laboratories)
Rows were chosen to be rich in hits. Some 1.6% of all compounds tested hit in one or more screens of this group.
Rin1 Abl inh = human Rin1-Abl interaction inhibition. P00519+Q13671. TR-FRET Rin1/Abl binding, biochemical. inhibition, % at 7.35 µM. actives 0.4% (n = 360,000). AID 588664; in the data active means inhibition above about 5%, passing the limit was not always enough
Target sequence (P00519 whole entry, looked up): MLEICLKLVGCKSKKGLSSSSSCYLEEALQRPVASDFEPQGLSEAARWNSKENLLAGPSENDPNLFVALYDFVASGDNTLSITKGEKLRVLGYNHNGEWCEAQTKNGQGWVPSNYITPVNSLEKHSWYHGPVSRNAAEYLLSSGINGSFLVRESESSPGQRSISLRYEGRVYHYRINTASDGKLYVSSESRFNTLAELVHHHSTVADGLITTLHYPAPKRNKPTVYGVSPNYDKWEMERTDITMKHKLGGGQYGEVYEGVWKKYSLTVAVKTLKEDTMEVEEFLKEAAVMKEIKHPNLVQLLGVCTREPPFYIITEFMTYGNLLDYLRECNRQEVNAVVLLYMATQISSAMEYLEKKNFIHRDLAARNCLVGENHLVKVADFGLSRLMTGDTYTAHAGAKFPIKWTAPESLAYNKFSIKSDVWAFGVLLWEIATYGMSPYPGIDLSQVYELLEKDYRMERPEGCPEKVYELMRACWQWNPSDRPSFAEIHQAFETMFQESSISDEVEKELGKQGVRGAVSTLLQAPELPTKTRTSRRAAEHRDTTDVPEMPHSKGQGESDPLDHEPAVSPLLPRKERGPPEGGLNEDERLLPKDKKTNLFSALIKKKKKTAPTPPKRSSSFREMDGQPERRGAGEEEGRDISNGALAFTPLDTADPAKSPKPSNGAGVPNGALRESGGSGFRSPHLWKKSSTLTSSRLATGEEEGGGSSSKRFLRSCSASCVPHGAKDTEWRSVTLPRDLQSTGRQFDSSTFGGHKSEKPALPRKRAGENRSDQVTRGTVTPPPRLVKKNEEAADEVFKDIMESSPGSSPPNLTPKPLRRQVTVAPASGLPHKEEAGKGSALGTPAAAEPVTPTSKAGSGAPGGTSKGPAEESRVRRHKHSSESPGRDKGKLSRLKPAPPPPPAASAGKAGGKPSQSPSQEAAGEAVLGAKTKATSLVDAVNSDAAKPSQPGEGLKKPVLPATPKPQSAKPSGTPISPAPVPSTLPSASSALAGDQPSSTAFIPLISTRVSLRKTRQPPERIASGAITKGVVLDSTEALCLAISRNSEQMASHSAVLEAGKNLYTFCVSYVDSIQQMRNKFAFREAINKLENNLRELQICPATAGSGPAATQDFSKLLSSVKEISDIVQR
Target sequence (Q13671 whole entry, looked up): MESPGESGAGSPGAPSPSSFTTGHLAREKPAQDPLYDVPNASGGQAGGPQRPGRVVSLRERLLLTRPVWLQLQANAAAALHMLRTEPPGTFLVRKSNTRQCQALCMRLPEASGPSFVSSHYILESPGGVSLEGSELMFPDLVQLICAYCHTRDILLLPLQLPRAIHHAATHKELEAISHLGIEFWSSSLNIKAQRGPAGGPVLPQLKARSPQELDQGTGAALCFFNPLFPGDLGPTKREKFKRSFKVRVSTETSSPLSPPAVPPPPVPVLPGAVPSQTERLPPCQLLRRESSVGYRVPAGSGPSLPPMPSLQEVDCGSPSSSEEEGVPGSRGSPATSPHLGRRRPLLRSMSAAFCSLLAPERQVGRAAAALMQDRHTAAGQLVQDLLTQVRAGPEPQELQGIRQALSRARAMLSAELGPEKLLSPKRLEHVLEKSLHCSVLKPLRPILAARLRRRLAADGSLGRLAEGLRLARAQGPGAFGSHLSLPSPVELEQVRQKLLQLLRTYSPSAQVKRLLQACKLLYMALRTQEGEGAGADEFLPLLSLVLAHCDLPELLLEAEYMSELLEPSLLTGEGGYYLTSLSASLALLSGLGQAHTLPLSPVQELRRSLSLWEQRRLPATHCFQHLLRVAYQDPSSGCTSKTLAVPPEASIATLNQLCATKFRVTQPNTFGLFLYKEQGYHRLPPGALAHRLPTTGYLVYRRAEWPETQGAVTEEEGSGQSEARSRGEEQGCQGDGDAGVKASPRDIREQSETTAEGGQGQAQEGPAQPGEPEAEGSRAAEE
Arrestin-AP2 inh = human beta-arrestin and AP2 interaction inhibition | FITC-arrestin peptide / GST-AP2 beads, flow cytometry; AP2 beta2 appendage carries R879A mutation | inhibition, % at 10 µM | actives 0.31% (n = 340,000) | AID 504490;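 active means inhibition above a set limit, near 3 SD of compounds lacking own fluorescence, cut at about 54% in these data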
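Material – AP2 appendage R879A on GSH beads · Buffer or medium – PBS with 0.05% Tween 20 and 0.1% BSA · Probe or stimulus – fluorescein-tagged arrestin peptide at 50 nM final · Incubation – compound with beads 12 min RT, then probe 1 h RT · Detection – high-throughput flow cytometry of beads, ex 488, em 535 nm · Evaluation – percent response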
TbMetRS inhib = blocks T. brucei methionyl-tRNA synthetase activity; purified T. brucei MetRS, ATP depletion, Kinase-Glo luminescence; AID 624268; actives 0.4% (n = 360,000); inhibition, % at 11.9 µM;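 active means inhibition above a per-plate cutoff of the control wells' mean inhibition plus 3 SD, cut at about 5.5% in these data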
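assay system = parasite MetRS enzyme | timing = 15 min preincubation, 2 h reaction, all 25 °C | evaluation = percent inhibition relative to median high and low control wells | medium = HEPES buffer containing pyrophosphatase, BSA, spermine, DTT | compound = single dose, 11.9 µM final nominal, 0.9% final DMSO | detection = Kinase-Glo luminescence, ATP depletion format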
MT1-MMP act inh = MT1-MMP (human) activation inhibition; actives 0.061% (n = 360,000); P50281; GFP/RFP ratio change, % at 20 µM; HT1080 RFP-PRO-GFP cells, GFP/RFP ratio fluorescence, overnight; percent of plate control window, DMSO zero; AID 651647;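 active means GFP/RFP ratio change of at least 30% with cell ATP level not reduced by more than half and red fluorescence within 50% of control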
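system = RFP-PRO-GFP reporter HT1080 cells | dosing = 20 µM single dose, 1% DMSO | timing = overnight cell settling, then overnight compound exposure, 37 °C, 5% CO2 | read-out basis = GFP/RFP fluorescence ratio | controls = DMSO and RFP-L50D-GFP cell wells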
SKN-1 inh = inhibitors of C. elegans SKN-1 | C. elegans VP596 Pgst-4::GFP/RFP ratio, acrylamide-induced, 24 h | inhibition, % at 21.8 µM | actives 0.49% (n = 360,000);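 active means interference check ratio from 0.5 to 1.5 plus GFP to RFP signal ratio inhibition reaching or exceeding a fixed threshold, cut at about 30% in these data, passing the limit was not always enough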
Each line names hits and unclear results; the compound was inactive in the other large screens.

O=C(O)c1ccc(Nc2ccc([N+](=O)[O-])c3nonc23)cc1	SKN-1 inh 44.2
Cc1c(N=C2N=C(NC(=O)c3cccs3)c3ccccc32)c(=O)n(-c2ccccc2)n1C	SKN-1 inh 38.7
CCN(C)C1CN(Cc2cn(Cc3ccc(C(F)(F)F)cc3)nn2)S(=O)(=O)C1 (stereo not given)	none (no result: Rin1 Abl inh, Arrestin-AP2 inh)
O=C(C1CCCCC1)N1CCN(S(=O)(=O)c2ccc(Cl)cc2)CC1	SKN-1 inh 37
Cc1ccccc1Nc1cc2ccccc2c(=O)[nH]1	Rin1 Abl inh 16, TbMetRS inhib 13
CCOC(=O)C1=C(O)c2ccccc2C(=O)/C1=C\c1ccc(C)cc1	SKN-1 inh 48
COc1cccc(-c2cc(NC=O)c3ncc(-c4ccc(C(C)=O)cc4)n3c2)c1	none (no result: Arrestin-AP2 inh)
Clc1ccc(-c2cnc3ccccc3n2)cc1	SKN-1 inh 42
O=C1c2cccc3cccc(c23)C(=O)N1c1ccc2ncccc2c1	none
Cc1ccc(CN2C(=O)c3ccccc3C2c2nnnn2-c2c(C)cccc2C)cc1 (stereo not given)	none (no result: Rin1 Abl inh, Arrestin-AP2 inh)
CCOc1ccc(C2C(C#N)=C(N)Oc3nc[nH]c(=O)c32)cc1OC (stereo not given)	none
Cc1ccc(C=Cc2ccccn2)cc1	SKN-1 inh 43 (no result: Arrestin-AP2 inh)
N#Cc1nc(COc2ccc(-c3ccccc3)cc2)oc1NCCCN1CCOCC1	Arrestin-AP2 inh 83.0
Clc1ccc(-c2nnc(-c3ccccc3)o2)c(Cl)c1	SKN-1 inh 69
CCN(CC)CCNC(=O)c1ccc(NC(=O)c2cccc(S(=O)(=O)Nc3ccc(C)cc3)c2)cc1	none
Cc1ccc2c(c1)c1nnc(SCC(=O)Nc3ccccc3C(F)(F)F)nc1n2CC(=O)O	none
Cc1cc(C)c(C(O)c2ncc(-c3cccc(F)c3)[nH]2)c(C)c1 (stereo not given)	none (no result: Arrestin-AP2 inh)
CCN(c1ccccc1)S(=O)(=O)c1cccc(C(=O)Nc2ccc(C)cn2)c1	SKN-1 inh 48
Cc1c(OC(=O)CNC(=O)OC(C)(C)C)ccc2c3c(c(=O)oc12)CCC3	SKN-1 inh 45
COC(=O)[C@@]12C[C@@H](CC(=O)NCCCCc3ccccc3)C(=O)N(Cc3ccco3)C1=CCC(C)(C)C2	none (no result: Rin1 Abl inh, Arrestin-AP2 inh)
NC(=O)c1ccc(NC(=O)COC(=O)CCC2CCCC2)cc1	none (no result: Arrestin-AP2 inh)
Nc1ccc(C=C2C=Cc3ccccc32)cc1	SKN-1 inh 52
Cc1ccc(/C=C2/SC(=Nc3ccc(F)cc3)NC2=O)s1	SKN-1 inh 40
COC(=O)c1ccc(COn2c(=O)c(C)[n+]([O-])c3ccccc32)cc1	SKN-1 inh 44
CC(C)NCCOCCOc1ccc(Cl)cc1Br	none
CCC(=O)N(C(=O)CC)N1CCN(c2ccncc2S(=O)(=O)N2CCCCC2)CC1	none
COc1ccc(S(=O)(=O)NC(=O)C2(C)CCN2C(=O)CC2CCCC2)cc1 (stereo not given)	none (no result: Arrestin-AP2 inh)
COc1ccc(C(C(=O)NC2CCCC2)N(C(=O)c2snc(-c3ccc(F)cc3)c2N)c2ccc(F)cc2)cc1 (stereo not given)	SKN-1 inh 46
CC(C)(C)NC(=O)C(C1CC1)n1c(=O)c(-c2ccccc2)nc2ccccc21 (stereo not given)	none (no result: Rin1 Abl inh, Arrestin-AP2 inh)
Cc1nnc2n(Cc3ccccc3)c(=O)c3c4c(sc3n12)COC(C)(C)C4	none
CC(=O)NN1C(=O)/C(=C\c2ccc(Br)o2)SC1=S	none
CCOC(=O)C(C)On1c(-c2ccc(Cl)cc2)nc2ccc([N+](=O)[O-])cc21 (stereo not given)	SKN-1 inh 41.2
CC1(C)CC(=O)C(C(c2ccc3c(c2)OCO3)C2C(=O)CC(C)(C)CC2=O)C(=O)C1	none (no result: Arrestin-AP2 inh)
Cc1csc2nc(CNS(=O)(=O)c3ccc4c(c3)CCCC4)cn12	SKN-1 inh 36
CCOc1ccccc1NC(=O)C(CC(C)C)NC(=O)C1CCC(C)CC1 (stereo not given)	SKN-1 inh 41
CCOC(=O)C1C(C(=O)OCC)C(C)(C)C1N(C)C (stereo not given)	none (no result: Arrestin-AP2 inh)
O=C1c2ccc3c4c(ccc(c24)C(=O)N1c1ccc2ccccc2c1)CC3	SKN-1 inh 35.1
CC(=O)Nc1ccc(S(=O)(=O)NCCSCc2ccc(Cl)cc2Cl)cc1	TbMetRS inhib 13.4
COC(=O)c1cn(NC(=O)C2COc3ccccc3O2)c(=O)c2ccccc12 (stereo not given)	SKN-1 inh 36 (no result: MT1-MMP act inh)
Cc1ccc(N=C2NC(=O)/C(=C\c3cccs3)S2)cc1C	none
N/C(=N\OC(=O)Cc1cccs1)c1ccc(Br)cc1	SKN-1 inh 61
Cc1ccc2sc(NC(=O)c3cccc(N4C(=O)CCC4=O)c3)nc2c1C	SKN-1 inh 37.5
Cc1nn(-c2ccccc2)c(Cl)c1/C=C/C(=O)c1ccccc1	SKN-1 inh 31.5
CC(=O)c1sc(NC(=O)c2ccc(Cn3cc(Br)cn3)o2)nc1C	none
O=C(NCc1ccccc1)C(=O)NCC(c1ccco1)N1CCN(c2ccccc2F)CC1 (stereo not given)	Rin1 Abl inh 4.7
Cc1ccc(-c2nc(SC(C)C(=O)NC3CC3)n[nH]2)cc1 (stereo not given)	none (no result: Arrestin-AP2 inh)
C=CCn1c(SCC(=O)c2c(N)n(C3CC3)c(=O)[nH]c2=O)nnc1-c1ccoc1C	none
CC1=NN(c2ccc(C(=O)O)cc2)C(=O)CC1	none
Cc1ccc(S(=O)(=O)C[C@@H]2OC[C@H](CO)N2S(=O)(=O)c2ccc(C)cc2)cc1	none (no result: Rin1 Abl inh, Arrestin-AP2 inh)
CCOc1ccc(Cl)cc1-c1cc(C(=O)Nc2ccc(Br)cc2)[nH]n1	none (no result: Arrestin-AP2 inh)
Cc1[nH]c2ccc(Br)cc2c(=O)c1CN1CCOCC1	TbMetRS inhib 35
CN1C(=O)NC(c2ccccc2[N+](=O)[O-])C2=C1CCCC2=O (stereo not given)	none
O=C(COc1cc(F)ccc1[N+](=O)[O-])NCC1CCCO1 (stereo not given)	none
O=C(/C=C/c1ccc(Br)cc1)c1ccc(NC2=NCCCS2)cc1	SKN-1 inh 83
C#CCOCCOCCOCCNc1nc(N2CCN(C(=O)CCCCCCCCCCNC(=O)Cn3cc(C[C@@H](C)O)nn3)CC2)nc(N2CCN(C(=O)CCCCCCCCCCNC(=O)[C@H](CCCN=C(N)N)n3cc(C[C@@H](C)CC)nn3)CC2)n1	Rin1 Abl inh 13
O=C(O)COn1c(-c2ccc(Cl)cc2)nc2ccc(Cl)cc21	none
Oc1ccc(N=Nc2ccc3ccccc3c2)cc1	SKN-1 inh 46
CCOc1ccc(NC(=O)CCN2CCN(C)CC2)cc1	SKN-1 inh 37
